Legend:
[1] = test system: UACC-62; assay: Antiproliferative activity against human UACC62 cells after 48 hrs by MTT assay; type: functional, cell-based; conditions: UACC-62, 48 h
[2] = test system: MOLT-4; assay: Anticancer activity against human MOLT4 cells after 48 hrs by SRB assay; type: functional; conditions: MOLT-4, 48 h
[3] = test system: RPMI-8226; assay: Anticancer activity against human RPMI8226 cells after 48 hrs by SRB assay; type: functional; conditions: RPMI-8226, 48 h
[4] = test system: SR; assay: Anticancer activity against human SR cells after 48 hrs by SRB assay; type: functional
In short: (§1)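 NCI-60 five-dose mode: cells in RPMI 1640 with 5% FBS and 2 mM glutamine, plated at 5000–40,000 cells/well, and preincubated 24 h, with time-zero plates TCA-fixed. Drug given at five concentrations (10-fold or ½-log serial dilutions). Cold TCA fixation 60 min at 4 °C, SRB stain, Tris solubilization, A515. IC50 taken where [(Ti−Tz)/(C−Tz)]×100 = 50.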

[5] = test system: EKVX; assay: Anticancer activity against human EKVX cells after 48 hrs by SRB assay; type: functional
In short: (§2)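 NCI five-dose screen. Cells in RPMI 1640 with 5% FBS and 2 mM L-glutamine, seeded at 5000–40,000 cells/well according to doubling time, then pre-incubated 24 h at 37 °C in 5% CO2. Drugs dissolved in DMSO, five concentrations by 10-fold or 1/2-log dilution. Cells fixed with TCA, SRB-stained, A515 read. IC50 solved from [(Ti−Tz)/(C−Tz)]×100 = 50.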

[6] = test system: HOP-62; assay: Anticancer activity against human HOP62 cells after 48 hrs by SRB assay; type: functional; conditions: HOP-62, 48 h; in short: as §2
[7] = test system: HOP-92; assay: Anticancer activity against human HOP92 cells after 48 hrs by SRB assay; type: functional; conditions: HOP-92, 48 h; in short: as §2
[8] = test system: NCI-H23; assay: Anticancer activity against human NCI-H23 cells after 48 hrs by SRB assay; type: functional; conditions: NCI-H23, 48 h
[9] = test system: NCI-H322M; assay: Anticancer activity against human NCI-H322M cells after 48 hrs by SRB assay; type: functional
[10] = test system: NCI-H522; assay: Anticancer activity against human NCI-H522 cells after 48 hrs by SRB assay; type: functional; conditions: NCI-H522, 48 h
[11] = test system: COLO 205; assay: Anticancer activity against human COLO205 cells after 48 hrs by SRB assay; type: functional; conditions: COLO 205, 48 h; in short: as §2
[12] = test system: HCT-15; assay: Anticancer activity against human HCT15 cells after 48 hrs by SRB assay; type: functional; conditions: HCT-15, 48 h; in short: as §2
[13] = test system: HT-29; assay: Anticancer activity against human HT-29 cells after 48 hrs by SRB assay; type: functional; conditions: HT-29, 48 h; in short: as §2
[14] = test system: SW-620; assay: Anticancer activity against human SW620 cells after 48 hrs by SRB assay; type: functional; conditions: SW-620, 48 h; in short: as §1
[15] = test system: SF-268; assay: Anticancer activity against human SF268 cells after 48 hrs by SRB assay; type: functional; conditions: SF-268, 48 h
[16] = test system: SF-539; assay: Anticancer activity against human SF539 cells after 48 hrs by SRB assay; type: functional; conditions: SF-539, 48 h
[17] = test system: SNB-75; assay: Anticancer activity against human SNB75 cells after 48 hrs by SRB assay; type: functional; conditions: SNB-75, 48 h
[18] = test system: Malme-3M; assay: Anticancer activity against human MALME-3M cells after 48 hrs by SRB assay; type: functional; in short: as §2
[19] = test system: MDA-MB-435; assay: Anticancer activity against human MDA-MB-435 cells after 48 hrs by SRB assay; type: functional; conditions: MDA-MB-435, 48 h; in short: as §2
[20] = test system: SK-MEL-2; assay: Anticancer activity against human SK-MEL-2 cells after 48 hrs by SRB assay; type: functional; conditions: SK-MEL-2, 48 h
[21] = test system: SK-MEL-28; assay: Anticancer activity against human SK-MEL-28 cells after 48 hrs by SRB assay; type: functional; conditions: SK-MEL-28, 48 h
[22] = test system: UACC-257; assay: Anticancer activity against human UACC257 cells after 48 hrs by SRB assay; type: functional; conditions: UACC-257, 48 h; in short: as §1
[23] = test system: OVCAR-3; assay: Anticancer activity against human OVCAR3 cells after 48 hrs by SRB assay; type: functional; conditions: OVCAR-3, 48 h
[24] = test system: CAKI-1; assay: Anticancer activity against human Caki1 cells after 48 hrs by SRB assay; type: functional; conditions: CAKI-1, 48 h; in short: as §2
[25] = test system: TK-10; assay: Anticancer activity against human TK10 cells after 48 hrs by SRB assay; type: functional; conditions: TK-10, 48 h; in short: as §1
[26] = test system: PC-3; assay: Anticancer activity against human PC3 cells after 48 hrs by SRB assay; type: functional; conditions: PC-3, 48 h
[27] = test system: MDA-MB-231; assay: Anticancer activity against human MDA-MB-231 cells after 48 hrs by SRB assay; type: functional; conditions: MDA-MB-231, 48 h; in short: as §2
[28] = test system: T47D; assay: Anticancer activity against human T47D cells after 48 hrs by SRB assay; type: functional; in short: as §1
[29] = test system: MDA-MB-468; assay: Anticancer activity against human MDA-MB-468 cells after 48 hrs by SRB assay; type: functional; conditions: MDA-MB-468, 48 h
[30] = read-out: LC50 (the source's name)

`O=C(NCCNc1nccc(-c2c(-c3cccc(O)c3)nc3sccn23)n1)c1ccccc1O` gave an IC50 [1] of 0.161 µM, a GI50 [2] of 2.97 µM and a TGI [2] of 21.7 µM. For the same compound, the CC50 [2, 30] was over 100 µM, the GI50 [3] was 3.55 µM and the LC50 [3] was over 100 µM. For the same compound, the TGI [3] was over 100 µM, the GI50 [4] was 5.94 µM and the TGI [4] was over 100 µM. It also gave a CC50 [4, 30] of over 100 µM, a GI50 [5] of 7.81 µM and an LC50 [5] of over 100 µM. It also gave a TGI [5] of 39.1 µM, a GI50 [6] of 3.59 µM and an LC50 (concentration killing 50% of starting cells) [6] of over 100 µM. For the same compound, the TGI [6] was 32.5 µM, the GI50 [7] was 9.74 µM and the TGI [7] was 34.7 µM. The CC50 [7, 30] was over 100 µM, the GI50 [8] was 11.5 µM and the LC50 (50% lethal concentration) [8] was over 100 µM. For the same compound, the TGI [8] was 67.7 µM, the GI50 [9] was 4.6 µM and the TGI [9] was 18.5 µM. The CC50 [9, 30] was 66.6 µM, the GI50 [10] was 4.83 µM and the TGI [10] was 20.4 µM. The CC50 [10, 30] was 57 µM, the GI50 [11] was 5.58 µM and the TGI [11] was 20.9 µM. For the same compound, the CC50 [11, 30] was 66.1 µM, the GI50 [12] was 3.83 µM and the TGI [12] was 24.5 µM. For the same compound, the CC50 [12, 30] was over 100 µM, the GI50 [13] was 4.22 µM and the TGI [13] was 15.3 µM. It also gave a CC50 [13, 30] of 40.8 µM, a GI50 [14] of 5.43 µM and a TGI [14] of 49.5 µM. The CC50 [14, 30] was over 100 µM, the GI50 [15] was 3.59 µM and the TGI [15] was 24.9 µM. For the same compound, the CC50 [15, 30] was over 100 µM, the GI50 [16] was 11.9 µM and the TGI [16] was over 100 µM. It also gave a CC50 [16, 30] of over 100 µM, a GI50 [17] of 2.65 µM and a TGI [17] of 20.5 µM. The CC50 [17, 30] was over 100 µM, the GI50 [18] was 0.433 µM and the TGI [18] was 11.8 µM. For the same compound, the CC50 [18, 30] was 45.1 µM, the GI50 [19] was 1.22 µM and the TGI [19] was 3.54 µM. For the same compound, the CC50 [19, 30] was 10.6 µM, the GI50 [20] was 0.651 µM and the TGI [20] was 15.9 µM. The CC50 [20, 30] was over 100 µM, the GI50 [21] was 0.161 µM and the TGI [21] was 11.1 µM. It also gave a CC50 [21, 30] of 61.2 µM, a GI50 [22] of 6.41 µM and a TGI [22] of 73.6 µM. The CC50 [22, 30] was over 100 µM, the GI50 [23] was 3.35 µM and the TGI [23] was 30.3 µM. It also gave a CC50 [23, 30] of over 100 µM, a GI50 [24] of 3.71 µM and a TGI [24] of 55.6 µM. The CC50 [24, 30] was over 100 µM, the GI50 [25] was 11.6 µM and the TGI [25] was 52.2 µM. It also gave a CC50 [25, 30] of over 100 µM, a GI50 [26] of 5.15 µM and a TGI [26] of 77.6 µM. The CC50 [26, 30] was over 100 µM, the GI50 [27] was 2.63 µM and the TGI [27] was 62.3 µM. The CC50 [27, 30] was over 100 µM, the GI50 [28] was 2.95 µM and the TGI [28] was 20 µM. The CC50 [28, 30] was over 100 µM, the GI50 [29] was 2.3 µM and the TGI [29] was 18.2 µM. It also gave a CC50 [29, 30] of over 100 µM.
